Sampled rows, rich in hits. Any-hit rate of the full collection: about 3%.
MITF TRPM1 HTS = activators of MITF-driven TRPM1 promoter reporter, primary screen, cell-based, SK-MEL-5, luciferase, single point | 300,000 tested, 0.75% active | activation, % at 12.5 µM | SK-MEL-5 TRPM1-promoter luciferase, 24 h; % of positive control, neutral wells = 0 | AID 588334, 2011;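 active = mean activation of at least 80% with every replicate also reaching 80%; inconclusive = mean reaches 80% but some replicate falls short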;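 note: 0% = neutral control wells and 100% = parthenolide positive control wells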
Casp6 inh = human caspase-6 inhibitors, primary screen, biochemical, VEID-R110 fluorescence, single point, set 2. inhibition, % at 12.5 µM. AID 686996, 2013. purified caspase-6, Z-VEID-R110 cleavage fluorescence. 350,000 tested, 0.53% active;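 active = mean inhibition across replicates at least about 35%, with every replicate also reaching that limit, limit read from the data; inconclusive = only one of the two criteria met; inactive = neither criterion met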;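 note: 0% = median of neutral control wells and 100% = no fluorescence left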
Target sequence (P55212 24-179 limits assumed): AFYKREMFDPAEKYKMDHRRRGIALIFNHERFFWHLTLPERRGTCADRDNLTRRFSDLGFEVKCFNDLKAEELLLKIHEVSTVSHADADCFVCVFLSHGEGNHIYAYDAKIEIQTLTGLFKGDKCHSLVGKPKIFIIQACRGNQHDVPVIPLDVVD
Target sequence (P55212 194-293 limits assumed): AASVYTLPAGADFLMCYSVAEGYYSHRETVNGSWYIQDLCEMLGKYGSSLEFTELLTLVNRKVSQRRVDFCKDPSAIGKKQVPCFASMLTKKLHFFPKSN
esBAF inh = Bmi1 luciferase reporter increase in mESCs, primary screen, esBAF inhibitor project, mouse ES cells, Bmi1 luciferase knock-in, single point; 350,000 tested, 2% active; reporter increase, % at 12.5 µM; 24 h; 100% = twice the neutral-well signal; AID 602393, 2012; in the data active = activation above about 40%; inconclusive = no clear call, values can overlap the other calls;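 note: 0% = median of the plate's neutral control wells and 100% = double that signal; a rise in the Bmi1 reporter signal indicates esBAF inhibition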
NSD2 HMT inh = NSD2 histone methyltransferase inhibitors, primary screen, biochemical, AlphaScreen, single concentration, set 2 | Histone-lysine N-methyltransferase NSD2 (Homo sapiens), O96028 | NSD2 peptide methylation, 120 min | inhibition, % at 12.5 µM | 310,000 tested, 0.54% active; in the data active = inhibition above about 50%
XiGFP reactiv = activators of inactive X chromosome reactivation, primary screen, imaging, XiGFP fibroblasts, GFP high-content imaging, set 2; XiGFP mouse fibroblasts, % GFP-positive cells imaging, 3 d; cells co-treated with 5-aza-dC sensitizer; scaled so ellipticine positive control = 100%; activation, % at 7.58 µM; 360,000 tested, 0.055% active; AID 743238, 2013;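 active = mean normalized replicate activation at least 10% and every replicate at or above 10%; inconclusive = only one of the two criteria met; inactive = mean below 10% and not all replicates reach 10%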;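 note: 0% = median of on-plate neutral control wells and 100% = ellipticine 6 µM median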
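System: 68-5-11 XiGFP fibroblast line; Timing: 3 days compound exposure; Compound dosing: one concentration, pinned; Benchmarks: positive control ellipticine, 6 µM final; Buffer or medium: DMEM containing 5-aza-dC.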
Wnt act = Wnt/beta-catenin pathway activators, primary screen, cell-based, plate reader, single point. activation, % at 9.35 µM. Wnt/beta-catenin reporter cell assay, activator. 300,000 tested, 1.2% active; in the data active = activation above about 30%, passing the limit was not always enough; inconclusive = no clear call, values can overlap the other calls;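 note: 0% = neutral control wells and 100% = positive control wells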
An asterisk follows results filed as active; ? = inconclusive; · = no result given; ! = not confirmed by another sample.

SMILES	MITF TRPM1 HTS	Casp6 inh	esBAF inh	NSD2 HMT inh	XiGFP reactiv	Wnt act
C[C@H](CO)N1C[C@H](C)[C@H](CN(C)C(=O)Nc2ccccc2)Oc2ncc(C#CC3CC3)cc2C1=O	·	-3	-11	·	-1	·
COc1cc(N2CCCC2)c(OC)cc1/C=C1/NC(=S)NC1=O	-1	·	·	4	71*	-4
CCCc1cc(C(=O)Nc2ccc(C#N)cc2)no1	11	0	4	-3	0	13
Cc1ccc2cc(CN(C(=O)c3ccco3)c3ccccc3)c(=O)[nH]c2c1	6	·	54*	2	·	·
CCCC(=O)N=C1SC2CS(=O)(=O)CC2N1c1ccc(-c2nc3ccc(C)cc3s2)cc1 (stereo not drawn)	57	0	·	1	0	34*
COc1ccc2c3c(n(C)c2c1)[C@@H](CO)N(Cc1ccc(F)cc1)CC31CCN(CC2CC2)CC1	·	·	·	·	0	·
CNc1cccc(-c2cccc(O)c2)n1	·	1	53*	2	0	5
CSc1nc2sc3c(c2c(=O)[nH]1)CCC(C)C3 (stereo not drawn)	33	-4	62*	-1	·	·
O=[N+]([O-])c1ccc(Cl)c(S(=O)(=O)Nc2ccc(-c3ccc(N4CCOCC4)nn3)cc2)c1	4	-3	15	2	0	5
Clc1ccc(-c2nnc(N3CCCC3)nn2)cc1	·	·	-26	2	·	35*
O=C(c1ccc(Cl)cc1)c1cnc(-c2ccccc2)s1	·	·	28	-2	·	·
C[C@H]1CCCCO[C@H](CN(C)C(=O)Nc2ccc(F)cc2)[C@@H](C)CN([C@@H](C)CO)C(=O)c2cc(NC(=O)Nc3ccc4c(c3)OCO4)ccc2O1	·	-2	51*!	·	0	1
Cc1cccc(OCc2nc3ccccc3c(=O)n2N)c1	67	·	59*	0	·	25
CCn1c(CSc2nc3ccccc3n2C)nc2ccccc21	15	·	7	-3	·	-6
CCC1(c2ccccc2)CN(C)C1=O (stereo not drawn)	·	·	-4	0	0	-4
COc1cc(/C=C2\CC/C(=C\c3cc(OC)c(O)c(OC)c3)C2=O)cc(OC)c1O	-64	49*	·	62*	4	11
CCOC(=O)c1ccc(N2Cc3ccccc3C2=N)cc1	46	·	17	-14	·	0
O=C(C1CC1)N1C[C@@H]2[C@H](c3ccccc31)[C@H](CO)N2S(=O)(=O)c1ccccc1	·	·	1	·	0	·
COc1ccc2c3c([nH]c2c1)[C@H](CO)N(Cc1ccccc1)CC31CN(S(=O)(=O)c2ccc(C)cc2)C1	·	4	·	·	0	·
CNc1cccc(-c2ccc(C(C)=O)s2)n1	·	-1	53*	-27	0	-2
Nc1c(C(=O)N/N=C/c2cccnc2)oc2nc(-c3ccccc3)cc(-c3ccco3)c12	·	6	-4	-2	0	4
O=C(NCCO)/C(=C/c1ccc(Br)cc1)NC(=O)c1cccs1	-9	-2	-5	2	·	-5
C=CCNC(=O)C1CCN(c2nc(C)cc(-c3ccccc3)n2)CC1	34	-8	56*	0	·	8
Cc1ccc(C(=O)CNc2ccccc2)cc1	62	0	62*	-1	0	6
Cn1c(SCC(=O)Nc2nncs2)nnc1C1CC1	0	36*	1	7	0	-1
SMILES	MITF TRPM1 HTS	Casp6 inh	esBAF inh	NSD2 HMT inh	XiGFP reactiv	Wnt act
COc1ccc(/C=C2\C(=O)NC(=O)c3ccccc32)cc1OC	-22	93*	·	·	0	1
COc1cccc(N/N=C/c2cccc(Br)c2O)c1	60	3	53*	2	1	35*
O=C(COC(=O)Cc1ccc(Cl)cc1)NCc1ccco1	8	42*	·	8	0	-2
CC(=O)N1C[C@@H]2C(c3ccc(Br)cc3)[C@H](C1)N2C(C)=O (stereo partly drawn)	·	·	·	·	0	·
CNC(=O)/C(C#N)=C/c1ccc(-c2nc3ccccc3s2)o1	·	-2	·	5	0	43*
Cc1ccc2c(c1)COc1c3ccc(C(=O)N4CCOCC4)cc3nn1-2	?	4	57*	·	0	43*
O=c1cc(-c2ccc(O)c(O)c2)oc2cc(O[C@@H]3O[C@H](CO)[C@@H](O)[C@H](O)[C@H]3O)cc(O)c12	23	·	6	·	·	·
O=C(COc1ccc(F)cc1Cl)NC1CCCCCC1	?	4	?	0	0	40*
O=C(CCl)NC(Cc1c[nH]c2ccc(OCc3ccccc3)cc12)C(=O)O (stereo not drawn)	15	36*	-4	15	0	0
Cc1cccc(-c2nc3ccccc3c(=O)n2N)c1	-2	2	-1	-5	0	0
O=C(Cc1cccs1)NCc1cc(Cl)cc(Cl)c1	47	-1	?	-3	0	12
O=C(NCC(c1ccco1)N1CCc2ccccc21)c1cccc([N+](=O)[O-])c1 (stereo not drawn)	-1	63*	-11	7	0	-3
CCc1nnc(NC(=O)C23CC4CC(CC(C4)C2)C3)s1	70	-3	56*	-3	0	17
O=C1N[C@@H](Cc2ccccc2)COCc2cnnn2CC[C@H]1Cc1cccc(F)c1	·	·	·	·	0	·
COc1c(/C=C2\SC(=Nc3ccccc3Cl)NC2=O)cccc1[N+](=O)[O-]	-2	-1	-2	7	0	0
O=C(C1CC1)N1CC2(C1)[C@@H](c1ccccc1)[C@@H](CO)N2Cc1ccc(Cl)cc1	·	0	·	·	0	·
O=C(C[C@@H]1C[C@H]2c3cc(NS(=O)(=O)c4ccc(F)cc4)ccc3O[C@H]2[C@H](CO)O1)NCc1ccccc1F	·	2	-3	·	0	·
O=C(C[C@@H]1C[C@@H]2c3cc(NC(=O)C4CCC4)ccc3O[C@@H]2[C@H](CO)O1)NC1CCCC1	·	0	0	·	0	·
COc1ccccc1CN1CC(C(=O)NCc2c(F)ccc(C)c2F)CCC1=O (stereo not drawn)	80	-3	51*	0	1	14
O=C(Cc1ccccc1)NCC1COc2ccccc2O1 (stereo not drawn)	0	1	·	0	·	1
COC(=O)C1C(=O)c2c([nH]c(C(=O)OCC3CCCO3)c2C)CC1C (stereo not drawn)	?	1	55*	·	0	17
O=c1oc2cc(O)ccc2cc1-c1nc2c(s1)CCc1ccccc1-2	-5	·	·	-2	95*	·
CCOC(=O)c1cnc(SCCc2ccccc2)nc1N	95*	·	42*	·	·	37*
CCOC(=O)c1c(C)[nH]c(C(=O)OCC(O)=C(C#N)c2nc3ccccc3[nH]2)c1C	-5	2	·	-1	0	-6
Cc1noc(C)c1NC(=O)Nc1ccc2c(c1)C(=O)N([C@@H](C)CO)C[C@H](C)[C@@H](CN(C)S(=O)(=O)c1c(C)noc1C)OCCCC[C@@H](C)O2	·	-4	-2	·	0	·

Screens deposited in PubChem by Broad Institute.
